ChEMBL document CHEMBL1770116, “Glycoglycerolipid analogues inhibit PKC translocation to the plasma membrane and downstream signaling pathways in PMA-treated fibroblasts and human glioblastoma cells, U87MG” (Eur J Med Chem, 2011)
The source made the active and inactive calls. The calls are words filed in the database; no cut-off is given here.

Tests used:
[1] = molecular target: T1, Protein kinase C (PKC) (Homo sapiens) (UniProt O94806+P41743+P17252+P05129+Q05655+P05771+Q05513+Q02156+P24723+Q15139+Q04759); assay: Inhibition of PKC activation in PMA-treated human fibroblasts assessed as inhibition of translocation to plasma membrane at 0.2 uM pretreated for 1 hr followed by 15 mins challenged with PMA by Western blot/densitometric analysis
Method in brief: (§1)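 Primary human dermal fibroblasts in 10% FBS DMEM, pretreated 1 h at 37 °C with compound (ethanol vehicle, 0.2–2 range), then 100 nM PMA for 15 min. Controls received 0.005% ethanol ± PMA. 10 µg membrane protein on 10% SDS-PAGE/PVDF, probed with anti-PKC; densitometry. IC50 derived from the inhibition curve.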

[2] = molecular target: T1, Protein kinase C (PKC) (Homo sapiens); assay: Inhibition of PKC activation in PMA-treated human fibroblasts assessed as inhibition of translocation to plasma membrane at 2 uM pretreated for 1 hr followed by 15 mins challenged with PMA by Western blot/densitometric analysis; method in brief: as §1
[3] = molecular target: T1, Protein kinase C (PKC) (Homo sapiens); assay: Inhibition of PKC activation in PMA-treated human fibroblasts assessed as decrease in MEK phosphorylation at 2 uM pretreated for 1 hr followed by 15 mins challenged with PMA by Western blot/densitometric analysis
Method in brief: (§2)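 Primary human dermal fibroblasts, 5 × 10^5 cells seeded in DMEM/10% FBS; after 24 h, compound (ethanol vehicle) in 10% FBS DMEM for 1 h at 37 °C, then 100 nM PMA for 15 min. Controls received 0.005% ethanol ± PMA. Cells sonicated; 25 µg total lysate run on 10% SDS-PAGE, blotted to PVDF and probed with phospho-specific antibodies; densitometry.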

[4] = Antitumor activity against human U87MG cells assessed as reduction in [3H]thymidine incorporation at 2 uM after 24 hrs by beta counting; assay type: functional, U-87MG ATCC; parameters: scale not given: the % may be the effect or the level left
Method in brief: (§3)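 [3H]thymidine incorporation in U87MG cells: 4 × 10^4 cells plated, treated 24 h or 48 h; […] [3H]thymidine added for final 4 h at 37 °C; radioactivity counted in trichloroacetic acid-insoluble material by β-counter. Means ± S.D. of four experiments.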

[5] = molecular target: T1, Protein kinase C (PKC) (Homo sapiens); assay: Inhibition of PKC activation in PMA-treated human fibroblasts assessed as decrease in ERK1/2 phosphorylation at 2 uM pretreated for 1 hr followed by 15 mins challenged with PMA by Western blot/densitometric analysis; method in brief: as §2
[6] = molecular target: T1, Protein kinase C (PKC) (Homo sapiens); assay: Inhibition of PKC activation in PMA-treated human fibroblasts assessed as decrease in FAK phosphorylation at 2 uM pretreated for 1 hr followed by 15 mins challenged with PMA by Western blot/densitometric analysis; method in brief: as §2
[7] = Suppression of PKC delta mRNA expression in PMA-treated human fibroblasts at 2 uM pretreated for 1 hr followed by 15 mins challenged with PMA by RT-PCR analysis; assay type: functional, cell-based; conditions: Fibroblast
Method in brief: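 Fibroblasts pretreated 1 h, then 100 nM PMA for 15 min. RNA taken for real-time PCR of PKCα and PKCδ with SYBR Green and 0.2 µM primers. Cycling: 95 °C for 3 min, then 40 cycles of 95 °C 10 s / 58 °C 30 s; specificity checked by melting curve. Means ± S.D. of four experiments, Student's t-test.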

[8] = system: U-87 MG; assay: Inhibition of human U87MG cell migration assessed as reduction in wound size at 2 uM pretreated for 48 hrs measured after 30 hrs of scratching by scratch migration assay relative to control; assay type: functional, U-87MG ATCC
Method in brief: (§4)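 U87MG cells (8 × 10^4) pretreated 48 h in 10% FBS DMEM, ethanol-only controls. Wound width photographed under phase contrast at 0, 6, 24 and 30 h post-scratch.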

[9] = molecular target: Protein kinase C (PKC); assay: Inhibition of PKC activation in PMA-treated human fibroblasts assessed as inhibition of translocation to plasma membrane cells pretreated for 1 hr followed by 15 mins challenged with PMA by Western blot/densitometric analysis; method in brief: as §1
[10] = molecular target: T1, Protein kinase C (PKC) (Homo sapiens); assay: Inhibition of PKC activation in PMA-treated human fibroblasts assessed as decrease in Raf phosphorylation at 2 uM pretreated for 1 hr followed by 15 mins challenged with PMA by Western blot/densitometric analysis; method in brief: as §2
[11] = molecular target: T1, Protein kinase C (PKC) (Homo sapiens); assay: Inhibition of PKC activation in human U87MG cells assessed as inhibition of translocation to plasma membrane at 2 uM after 24 hrs by Western blot/densitometric analysis; assay type: cell-based; conditions: U-87MG ATCC
Method in brief: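 U87MG cells (4 × 10^5) cultured in DMEM high glucose/10% FBS, treated 24 h at 37 °C; controls received 0.005% ethanol. Means ± S.D. of three experiments, Student's t-test.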

[12] = Antitumor activity against human U87MG cells assessed as reduction in [3H]thymidine incorporation at 2 uM after 48 hrs by beta counting; assay type: functional, U-87MG ATCC; parameters: scale not given: the % may be the effect or the level left; method in brief: as §3
[13] = system: U-87 MG; assay: Inhibition of human U87MG cell migration at 2 uM pretreated for 48 hrs measured after 6 to 30 hrs of scratching by scratch migration assay relative to control; assay type: functional, cell-based; conditions: U-87MG ATCC; method in brief: as §4

Compound	inhibition [1] [%]	inhibition [2] [%]	inhibition [11]	also measured
OCC(CO)O[C@@H]1O[C@H](CO)[C@H](O)[C@H](O)[C@H]1O	27	50		
CCCCCC(=O)OC[C@H]1O[C@@H](OC(CO)CO)[C@H](O)[C@@H](O)[C@H]1O	35	64		
CC(C)CC(=O)OC[C@H]1O[C@@H](OC(CO)CO)[C@H](O)[C@@H](O)[C@H]1O	23	99	58%	inhibition [3]: Active; Activity [4]: 25%; inhibition [5]: Active; inhibition [6]: Active; Activity [7]: Active; inhibition at 2 µM [8]: 16%; IC50 [9]: 480 nM; inhibition [10]: Active; Activity [12]: 30%; inhibition [13]: Active

Further lines, with some results ahead:

inhibition [1] [%]	inhibition [2] [%]	inhibition [11]	Compound	also measured
38	52		O=C(CC1CCCCC1)OC[C@H]1O[C@@H](OC(CO)CO)[C@H](O)[C@@H](O)[C@H]1O	
		inactive	CCCCCCCCCC(=O)OC[C@H]1O[C@@H](OC(CO)CO)[C@H](O)[C@@H](O)[C@H]1O	
